Reference: the EternaBench riboswitch data

Experiments:
MS2 coat protein [1] = test: apparent Kd, MS2 coat protein; higher = weaker binding; RNA-MaP array; theophylline 2 mM where present
In short: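 Apparent Kd: the median of filtered binding-curve fits from single clusters. Designs were transcribed on Illumina sequencing-chip clusters by stalled E. coli RNA polymerase and titrated with SNAP-549-labelled MS2 coat protein from 0.7 or 1.5 nM, doubling to 3 µM, in 100 mM Tris-HCl pH 7.5, 80 mM KCl, 4 mM MgCl2, BSA, DTT, yeast tRNA and Tween-20. Each series ran without and then with constant ligand, and green signal was normalised to red-channel RNA signal and control-cluster median Fmax.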

MS2 coat protein [2] = test: apparent Kd, MS2 coat protein; higher = weaker binding; RNA-MaP array
In short: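 Incubations were done at room temperature with fluorescently labeled MS2 coat protein at 1.5 nM to 3 μM and designed RNAs transcribed on an Illumina sequencing chip from sequenced DNA templates, with or without input ligand. Apparent Kd is the median of binding curves fitted for each cluster. Designs with fewer than 10 measured clusters were excluded.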

[3] = designed as: ON switch for theophylline, no ligand
[4] = ligand present: theophylline, designed as: ON switch for theophylline
[5] = designed as: OFF switch for theophylline, no ligand
[6] = ligand present: theophylline, designed as: OFF switch for theophylline
[7] = designed as: OFF switch for flavin mononucleotide, no ligand
[8] = ligand present: flavin mononucleotide, designed as: OFF switch for flavin mononucleotide
[9] = designed as: ON switch for flavin mononucleotide, no ligand
[10] = ligand present: flavin mononucleotide, designed as: ON switch for flavin mononucleotide

## AAACUAACGAGAGGAAACCUCGAGGGUGAUACCAGCACAUAAGGGUGCCCUUGGCAGCACCGACGUACAUGAGGAUCACCCAUGU
MS2 coat protein [1]; [3]
  apparent Kd: 162 nM
MS2 coat protein [1]; [4]
  apparent Kd: 65 nM

## AACAUGAGGAUCACCCAUGUAUUGGGUGAUACCAGCCUGAAUAAUGGCCCUUGGCAGCACCACGCUAACUUUAUGUCUGCGAACC
MS2 coat protein [1]; [3]
  apparent Kd: 92.2 nM
MS2 coat protein [1]; [4]
  apparent Kd: 162 nM

## AACUGGACCCGUGAUACCAGAGACAUGAGGAUCACCCAUGUACAUGAGGAUCACCCAUGUCUCCCUUGGCAGCACCGCAGGGAGC
MS2 coat protein [1]; [5]
  apparent Kd: 97.5 nM
MS2 coat protein [1]; [6]
  apparent Kd: 393 nM

## AAUUUGUCGGGUGAUACCAGCCUCGGCGCGUCUCGCGCUGAACAUGAGGAUCACCCAUGUGGCCCUUGGCAGCACAUGACAAAUC
MS2 coat protein [1]; [3]
  apparent Kd: 670 nM
MS2 coat protein [1]; [4]
  apparent Kd: 38.2 nM

## ACAUCCAGGUUAAUCGUGGGCAUGGUCGAUACCAGUAUUUUAAUCUACCCUUGGCAGCGACAUGAGGAUCACCCAUGUGCGAUGA
MS2 coat protein [1]; [5]
  apparent Kd: 24.6 nM
MS2 coat protein [1]; [6]
  apparent Kd: 36.3 nM

## ACAUGAGGAUCACCCAUGUCAAGGCACGAUACCAGCUGAUCCCGUGGCCCUUGGCAGCGUCACGUUUGGUCCCGCGGAUGACACG
MS2 coat protein [1]; [3]
  apparent Kd: 89 nM
MS2 coat protein [1]; [4]
  apparent Kd: 95.8 nM

## ACAUGAGGAUCACCCAUGUGGCGACUUGAUACCAGACCCGCACUAGUCCCUUGGCAGCAACUACGUGUGGGACACCCAUGUUAAG
MS2 coat protein [1]; [5]
  apparent Kd: 16.9 nM
MS2 coat protein [1]; [6]
  apparent Kd: 22 nM

## ACCCUAGCGAUCGCUCGCUAGGGUGCGGAUACCAGCGAGGUCCAUCGCCCUUGGCAGCCGAACAUGAGGAUCACCCAUGUCGGUA
MS2 coat protein [1]; [3]
  apparent Kd: 10.7 nM
MS2 coat protein [1]; [4]
  apparent Kd: 14.3 nM

## ACGAACGAUAGUGAUACCAGACGUACAUGAGGAUCACCCAUGUUAUACACAUGGUUUAUUGUCCCUUGGCAGCACGAUAAGUUCG
MS2 coat protein [1]; [5]
  apparent Kd: 225 nM
MS2 coat protein [1]; [6]
  apparent Kd: 287 nM

## ACGAACGAUAGUGAUACCAGACGUACAUGAGGAUCACCCAUGUUUUGGGUAAGGUUAAUAGUCCCUUGGCAGCACUUUAAGUUCG
MS2 coat protein [1]; [5]
  apparent Kd: 58.7 nM
MS2 coat protein [1]; [6]
  apparent Kd: 398 nM

## ACGUCUCGAAAACUCGUAGUAACAAUAGAUACCAGUAGCGAGAGUUACCCUUGGCAGCUACAUGAGGAUCACCCAUGUACGAGGA
MS2 coat protein [1]; [5]
  apparent Kd: 17.4 nM
MS2 coat protein [1]; [6]
  apparent Kd: 17.2 nM

## AGAAUAACACAUGAGGAUCACCCAUGUGAUACCAGCUAGGAAACUAGCCCUUGGCAGCACAUAAUCCUCAUGAAUGUGCUGAAUA
MS2 coat protein [1]; [5]
  apparent Kd: 70.4 nM
MS2 coat protein [1]; [6]
  apparent Kd: 60.6 nM

## GUCGUAGGCUAAGGAUAUAGUGAAAGAGUGAAGGCCUGAUCAGACAUGAGGAUCACCCAUGUGAACUAGAAGGUAGGCAAGGCU
MS2 coat protein [2]; [7]
  apparent Kd: 13.5 nM
MS2 coat protein [2]; [8]
  apparent Kd: 12.5 nM

## GUGAUACAUGAGGAUCACCCAUGUUAAGGUCUUGCAGGAUAUCCAGAACUCGAGAUAGAUGGAGAAGGGCAUGCAU
MS2 coat protein [2]; [9]
  apparent Kd: 12.6 nM
MS2 coat protein [2]; [10]
  apparent Kd: 9.76 nM

## GUGGACAUGAGGAUCACCCAUGUAAGUCGGCGAGGACCGGUACGGCCGCCACUCGUGUUCUGUCUCAGCUCAAACGUAGCCGGAA
MS2 coat protein [2]; designed as: ON switch for tryptophan, no ligand
  apparent Kd: 36.3 nM
MS2 coat protein [2]; ligand present: tryptophan, designed as: ON switch for tryptophan
  apparent Kd: 17.9 nM

## GUGUUACAUGAGGAUCACCCAUGUGUCUGAUGUCAAGGAUAUGACUCUUCCUUCACAAAGUCAGAAGGUGAUAUCA
MS2 coat protein [2]; [9]
  apparent Kd: 66.2 nM
MS2 coat protein [2]; [10]
  apparent Kd: 12.8 nM

## GUUUCCUCAGGAUAUUACUGCCGGGACAUGAGGAUCACCCAUGUGGCCUCCGUAAGGCUAUAAGAAGGGAGGCGUC
MS2 coat protein [2]; [7]
  apparent Kd: 111 nM
MS2 coat protein [2]; [8]
  apparent Kd: 157 nM

## UAAAUGUUUUAGAAGGGAUAAUGCGGCAUUGAAUCAGGAUAUAAAGCUAUAAACACAUGAGGAUCACCCAUGUCCCAGGUUAAA
MS2 coat protein [2]; [9]
  apparent Kd: 477 nM
MS2 coat protein [2]; [10]
  apparent Kd: 143 nM

## UAAGCACAUGAGGAUCACCCAUGUAAGGAUAUCCGAUCAUGCAAUCCGGAGAUCACAAGGAGAAGGUACAUGCA
MS2 coat protein [2]; [7]
  apparent Kd: 29.6 nM
MS2 coat protein [2]; [8]
  apparent Kd: 33.3 nM

## UAAGGACUUAUAGGAUAUGCAAACAUGAGGAUCACCCAUGUGAACCACGAAAUGACGCAGAAUAAGCAGAAGGAUAGUACGUAC
MS2 coat protein [2]; [9]
  apparent Kd: 32.7 nM
MS2 coat protein [2]; [10]
  apparent Kd: 25.5 nM

## UAAUACCAUACAGGAUAUACUUAGCCCAAAACAUGAGGAUCACCCAUGUAUUGGAGUCCUCGGCGGUAGAAGGGUACAGAAAGA
MS2 coat protein [2]; [7]
  apparent Kd: 19.5 nM
MS2 coat protein [2]; [8]
  apparent Kd: 16.4 nM

## UAAUUAACGUAGAAGGAAUCCCAUCCGUUGCAAUUAGGAUAUACGUUCCCUCGAACAUGAGGAUCACCCAUGUGGCAACCAUAU
MS2 coat protein [2]; [7]
  apparent Kd: 14.7 nM
MS2 coat protein [2]; [8]
  apparent Kd: 13.8 nM

## UACAUGAGGAUCACCCAUGUGUGUAGCUAUUACUGUUACAUCUAGGAUAUGUCGGGAACUCAACAACAGAAGGAGAUAGAAGGA
MS2 coat protein [2]; [9]
  apparent Kd: 48.8 nM
MS2 coat protein [2]; [10]
  apparent Kd: 33.8 nM

## UACCCAUUAGAGAAGGUUGACGCCCUAGUUGUCAAAGGAUAUCUCCUCGAGGCUACACAUGAGGAUCACCCAUGUUCACAGGUC
MS2 coat protein [2]; [7]
  apparent Kd: 9.35 nM
MS2 coat protein [2]; [8]
  apparent Kd: 8.92 nM

## UACUCAAGAGUAAGGAUAUAGAACCAAAUAGCGGACUAGAAGGUACAUGAGGAUCACCCAUGUCAAAGACAGAA
MS2 coat protein [2]; [7]
  apparent Kd: 7.44 nM
MS2 coat protein [2]; [8]
  apparent Kd: 7.19 nM
